Laboratory results: ChEMBL document CHEMBL2203131, “An unusually cold active nitroreductase for prodrug activations” (Bioorg Med Chem, 2012)

What was measured:
[1] = Ratio of apparent Km for Escherichia coli NfsB-mediated prodrug conversion to apparent Km for Staphylococcus saprophyticus ATCC 15305 Ssap-NtrB-mediated prodrug conversion; format: ADME
[2] = tested on: Staphylococcus saprophyticus; test: Activity of Staphylococcus saprophyticus ATCC 15305 Ssap-NtrB assessed as residual activity measured for 10 mins at 3 degC by spectrophotometric analysis
[3] = Prodrug conversion in buffer using NADH as cofactor assessed as Escherichia coli AzoR-mediated reduction by steady state kinetics analysis; format: ADME
[4] = Ratio of apparent Kcat to apparent Km for Escherichia coli AzoR-mediated prodrug conversion using NADPH as cofactor by steady state kinetic analysis; format: ADME
[5] = Prodrug conversion in buffer using NADPH as cofactor assessed as Escherichia coli AzoR-mediated reduction by steady state kinetics analysis; format: ADME
[6] = Ratio of apparent Kcat to apparent Km for Escherichia coli NfsA-mediated prodrug conversion using NADPH as cofactor by steady state kinetic analysis; format: ADME
[7] = Prodrug conversion in buffer using NADPH as cofactor assessed as Escherichia coli NfsA-mediated reduction by steady state kinetics analysis; format: ADME
[8] = Ratio of apparent Kcat to apparent Km for Bacillus amyloliquefaciens CAMR 0454 ywrO-mediated prodrug conversion using NADPH as cofactor by steady state kinetic analysis; format: ADME
[9] = Prodrug conversion in sodium phosphate buffer using NADPH as cofactor assessed as Bacillus amyloliquefaciens CAMR 0454 ywrO-mediated reduction by steady state kinetics analysis; format: ADME
[10] = Ratio of apparent Kcat to apparent Km for Escherichia coli NfsB-mediated prodrug conversion using NADH as cofactor by steady state kinetics analysis; format: ADME
[11] = Ratio of apparent Kcat to apparent Km for Escherichia coli NfsB-mediated prodrug conversion using NADPH as cofactor by steady state kinetics analysis; format: ADME
[12] = Prodrug conversion in Tris-HCl buffer using NADH as cofactor assessed as Escherichia coli NfsB-mediated reduction by steady state kinetics analysis; format: ADME; settings: for Km: read-out: Km(app)
[13] = Prodrug conversion in Tris-HCl buffer using NADPH as cofactor assessed as Escherichia coli NfsB-mediated reduction by steady state kinetics analysis; format: ADME; settings: for Km: read-out: Km(app)
[14] = Ratio of apparent Kcat to apparent Km for Staphylococcus saprophyticus ATCC 15305 Ssap-NtrB-mediated reduction by steady state kinetics analysis; format: ADME
Method in brief: (§1)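 Steady-state kinetics with purified His6-Ssap-NtrB used CB1954 at 0.05–4 mM or a series of SN23862 concentrations in 50 mM Tris-Cl pH 7.0 containing 4% DMSO. Parameters came from nonlinear Michaelis–Menten fitting. One unit is defined as 1 µmol substrate converted per min, and specific activity was expressed per mg active enzyme.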

[15] = Prodrug conversion in Tris-HCl buffer assessed as Staphylococcus saprophyticus ATCC 15305 Ssap-NtrB-mediated reduction by steady state kinetics analysis; format: ADME; settings: for Km: read-out: Km(app); method in brief: as §1
[16] = Prodrug conversion in Tris-HCl buffer assessed as Staphylococcus saprophyticus ATCC 15305 Ssap-NtrB-mediated [5-(aziridin-1-yl)-2-hydroxyamino-4-nitrobenzamide] formation after 30 mins by HPLC analysis; format: ADME; settings: 0.5 h
Method in brief: (§2)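 CB1954 (1 mM final) or SN23862 (80 µM) was incubated in degassed 50 mM Tris-Cl pH 7.0, kept anaerobic by nitrogen bubbling, with 50 µg/ml Ssap-NtrB and 3.4 mM NADPH for at least 30 min at 18–20 °C. Reactions were stopped with ice-cold methanol, held at −80 °C, then centrifuged. Products were resolved by reverse-phase C18 HPLC with an acetonitrile–water gradient. Detection was at 260/420 nm, or 390/450 nm for SN23862.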

[17] = Prodrug conversion in Tris-HCl buffer assessed as Staphylococcus saprophyticus ATCC 15305 Ssap-NtrB-mediated [5-(aziridin-1-yl)-4-hydroxyamino-2-nitrobenzamide] formation after 30 mins by HPLC analysis; format: ADME; settings: 0.5 h; method in brief: as §2
[18] = Ratio of apparent Kcat to apparent Km for Escherichia coli AzoR-mediated prodrug conversion using NADH as cofactor by steady state kinetic analysis; format: ADME
[19] = tested on: Staphylococcus saprophyticus; test: Activity of Staphylococcus saprophyticus ATCC 15305 Ssap-NtrB assessed as residual activity measured for 10 mins at 15 degC by spectrophotometric analysis
[20] = Ratio of apparent Kcat/apparent Km for Escherichia coli NfsB to apparent Kcat/apparent Km for Staphylococcus saprophyticus ATCC 15305 Ssap-NtrB; format: ADME
[21] = Prodrug conversion in sodium phosphate buffer using NAD(P)H as cofactor assessed as Bacillus amyloliquefaciens CAMR 0454 ywrO-mediated reduction by steady state kinetics analysis; format: ADME
[22] = Prodrug conversion in Tris-HCl buffer assessed as Staphylococcus saprophyticus ATCC 15305 Ssap-NtrB-mediated reduction after 30 mins by HPLC analysis; format: ADME; settings: 0.5 h; method in brief: as §2

Row | Compound | Activity [2] [%] | Kcat/Km [10] [M⁻¹ s⁻¹] | Kcat/Km [11] [M⁻¹ s⁻¹] | Kcat(app) [12] [s⁻¹] | Km [12] [µM] | Kcat(app) [13] [s⁻¹] | Km [13] [µM] | Kcat/Km [14] [M⁻¹ s⁻¹] | Kcat(app) [15] [s⁻¹] | Km [15] [µM] | Activity [19] [%] | other results
1 | NC(=O)c1cc(N2CC2)c([N+](=O)[O-])cc1[N+](=O)[O-] [TRETAZICAR] | 55 | 5600 | 7300 | 62 | 11000 | 26 | 3600 | 2120 | 2.26 | 1070 | 55 | Ratio [1]: 20; Kcat(app) [3]: 0.15 s⁻¹; Km ([3]; read-out: Km(app)): 6600 µM; Kcat/Km [4]: 110 M⁻¹ s⁻¹; Kcat(app) [5]: 0.15 s⁻¹; Km ([5]; read-out: Km(app)): 1400 µM; Kcat/Km [6]: 73000 M⁻¹ s⁻¹; Kcat(app) [7]: 16 s⁻¹; Km ([7]; read-out: Km(app)): 220 µM; Kcat/Km [8]: 13268 M⁻¹ s⁻¹; Kcat(app) [9]: 8.2 s⁻¹; Km ([9]; read-out: Km(app)): 618 µM; Drug metabolism [16]: Active; Drug metabolism [17]: Active; Kcat/Km [18]: 23 M⁻¹ s⁻¹
2 | NC(=O)N/N=C/c1ccc([N+](=O)[O-])o1 [NITROFURAZONE] | – | 66875 | 61764 | 10.7 | 160 | 10.5 | 170 | 44180 | 2.2 | 49.8 | – | Ratio [20]: 1.4
3 | NC(=O)c1cc(N(CCCl)CCCl)c([N+](=O)[O-])cc1[N+](=O)[O-] | 60 | – | – | – | – | – | – | 9350 | 0.77 | 82.4 | 60 | Drug metabolism [21]: Not Active; Drug metabolism [22]: Active
